Data: ChEMBL document CHEMBL3997782, “Methoxylated 2'-hydroxychalcones as antiparasitic hit compounds” (Eur J Med Chem, 2017)
Converted amounts (≈) assume the structure as drawn.

Assays:
[1] = Drug uptake in BALB/c mouse plasma at 20 mg/kg, po as cyclodextrin/PEG400 formulation measured after 0.75 hrs by LC-MS method; format: ADME, organism-based
How it was run: (§1)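 BALB/c mice dosed either free (8% DMSO; 1 mg/kg IV or 20 mg/kg oral), or 20 mg/kg oral in 50% w/v hydroxypropyl-β-cyclodextrin, or 20 mg/kg oral in 25% cyclodextrins plus 50% PEG 400. Serial submandibular blood samples stored at -20°C. Plasma measured by isocratic LC-MS (acetonitrile:water 80:20, 0.2 ml/min), quantifier transition m/z 315.0>161.0.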

CYP3A4 = CYP3A4 (Homo sapiens, UniProt P08684); experiment: Inhibition of human CYP3A4 expressed in baculovirus-infected insect cells at 10 uM using Luciferin-PFBE as substrate in presence of NADPH by P450-Glo luminescence assay relative to control; format: ADME; conditions: probe Luciferin-PFBE
[2] = Drug uptake in BALB/c mouse plasma at 20 mg/kg, po as cyclodextrin/PEG400 formulation measured after 0.25 hrs by LC-MS method; format: ADME, organism-based; how it was run: as §1
[3] = Drug uptake in BALB/c mouse plasma at 20 mg/kg, po as cyclodextrin/PEG400 formulation measured after 1 hr by LC-MS method; format: ADME, organism-based; how it was run: as §1
CYP2C19 = CYP2C19 (Homo sapiens, UniProt P33261); experiment: Inhibition of human CYP2C19 expressed in baculovirus-infected insect cells at 10 uM using Luciferin-H EGE as substrate in presence of NADPH by P450-Glo luminescence assay relative to control; format: ADME; conditions: probe Luciferin-H EGE
How it was run: (§2)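 CYP enzymes as microsomal preparations from baculovirus-infected insect cells, run on the P450-Glo luminogenic substrate platform. A fall in light output indicates inhibition.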

[4] = Drug uptake in BALB/c mouse plasma at 20 mg/kg, po as 50%% cyclodextrin formulation measured after 0.75 hrs by LC-MS method; format: ADME, organism-based; how it was run: as §1
[5] = Half-life in BALB/c mouse at 1 mg/kg, iv by LC-MS method; format: ADME, organism-based; conditions: in vivo; how it was run: as §1
786-0 = experiment: Mitochondrial toxicity in human 786-O cells at 10 uM by mitotracker red chloromethyl-Xrosamine staining based-uptake method relative to control; format: cell-based; conditions: 786-0, 10 µM
How it was run: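 786-O renal carcinoma cells kept in RPMI-1640 with 2 mM glutamine, 10% v/v FCS, streptomycin 100 µg/ml and penicillin G 100 U/ml. Mitochondrial toxicity monitored by MitoTracker Red CMXRos uptake with high-content imaging.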

[6] = Drug uptake in BALB/c mouse plasma at 1 mg/kg, iv measured after 15 mins by LC-MS method; format: ADME, organism-based; how it was run: as §1
[7] = Solubility of the compound in phosphate buffered saline measured after 18 hrs by UV-vis spectroscopic method; format: physicochemical
How it was run: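 Saturated suspensions prepared at 100 µM in water, 100 µM in PBS, 200 µM in PBS + 10% DMSO and 10 mM in PBS + 50% DMSO. Held 18 h at 25°C, passed through a 0.2 µm filter, then quantified by UV-Vis absorbance at 312 nm using the calculated extinction coefficient.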

[8] = Drug uptake in BALB/c mouse plasma at 1 mg/kg, iv measured after 30 mins by LC-MS method; format: ADME, organism-based; how it was run: as §1
Cytochrome P450 2C9 = Cytochrome P450 2C9 (Homo sapiens, UniProt P11712); experiment: Inhibition of human CYP2C9 expressed in baculovirus-infected insect cells using Luciferin-H as substrate in presence of NADPH by P450-Glo luminescence assay
[9] = Drug uptake in BALB/c mouse plasma at 20 mg/kg, po as 50% cyclodextrin formulation measured after 24 hrs by LC-MS method; format: ADME, organism-based; how it was run: as §1
[10] = Drug uptake in BALB/c mouse plasma at 1 mg/kg, iv measured after 180 mins by LC-MS method; format: ADME, organism-based; how it was run: as §1
[11] = Cytotoxicity against human […] cells assessed as cell growth by Cell titer-Glo assay; format: cell-based; conditions: WI-38 cells
How it was run: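 A549 and WI-38 cells grown in DMEM with 10% v/v FCS, streptomycin 100 µg/ml and penicillin G 100 U/ml. Cell number read as cellular ATP by CellTiter-Glo luminescence. Growth 60–100% scored non-cytotoxic, 0–60% cytostatic, below 0 cytotoxic.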

CYP1A2 = target: T1, CYP1A2 (Homo sapiens, UniProt P05177); experiment: Inhibition of human CYP1A2 expressed in baculovirus-infected insect cells at 10 uM using Luciferin-1A2 as substrate in presence of NADPH by P450-Glo luminescence assay relative to control; format: ADME; conditions: probe Luciferin-1A2; how it was run: as §2
T1 sequence (P05177 whole entry): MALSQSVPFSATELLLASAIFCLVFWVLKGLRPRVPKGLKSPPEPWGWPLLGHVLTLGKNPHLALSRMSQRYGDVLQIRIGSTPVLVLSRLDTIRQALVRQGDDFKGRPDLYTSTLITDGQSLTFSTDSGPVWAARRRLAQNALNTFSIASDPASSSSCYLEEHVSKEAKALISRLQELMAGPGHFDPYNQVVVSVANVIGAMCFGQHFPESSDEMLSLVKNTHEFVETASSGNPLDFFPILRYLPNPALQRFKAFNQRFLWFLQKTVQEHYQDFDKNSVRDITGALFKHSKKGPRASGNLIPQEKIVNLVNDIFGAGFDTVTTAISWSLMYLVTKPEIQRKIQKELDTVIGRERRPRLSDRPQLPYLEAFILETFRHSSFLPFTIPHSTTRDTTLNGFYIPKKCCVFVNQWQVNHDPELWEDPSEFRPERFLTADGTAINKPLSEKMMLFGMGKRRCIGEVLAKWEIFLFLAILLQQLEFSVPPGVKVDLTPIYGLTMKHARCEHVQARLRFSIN

[12] = Drug uptake in BALB/c mouse plasma at 20 mg/kg, po measured after 0.75 hrs by LC-MS method; format: ADME, organism-based; how it was run: as §1

CYP3A4, sequence (P08684 whole entry): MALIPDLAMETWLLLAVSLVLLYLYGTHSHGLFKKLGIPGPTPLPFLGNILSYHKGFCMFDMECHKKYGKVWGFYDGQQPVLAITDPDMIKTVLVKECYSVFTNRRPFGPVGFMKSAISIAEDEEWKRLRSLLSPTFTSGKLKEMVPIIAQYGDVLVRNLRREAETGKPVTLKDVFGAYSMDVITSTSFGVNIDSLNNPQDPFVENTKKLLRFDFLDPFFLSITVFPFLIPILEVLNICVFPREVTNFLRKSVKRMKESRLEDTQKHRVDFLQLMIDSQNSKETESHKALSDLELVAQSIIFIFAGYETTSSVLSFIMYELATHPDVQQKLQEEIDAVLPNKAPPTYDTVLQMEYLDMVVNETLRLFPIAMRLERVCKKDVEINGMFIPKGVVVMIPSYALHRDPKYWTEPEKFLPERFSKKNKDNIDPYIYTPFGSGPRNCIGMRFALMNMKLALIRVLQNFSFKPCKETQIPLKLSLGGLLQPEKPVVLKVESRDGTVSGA
Cytochrome P450 2C9, sequence (P11712 whole entry): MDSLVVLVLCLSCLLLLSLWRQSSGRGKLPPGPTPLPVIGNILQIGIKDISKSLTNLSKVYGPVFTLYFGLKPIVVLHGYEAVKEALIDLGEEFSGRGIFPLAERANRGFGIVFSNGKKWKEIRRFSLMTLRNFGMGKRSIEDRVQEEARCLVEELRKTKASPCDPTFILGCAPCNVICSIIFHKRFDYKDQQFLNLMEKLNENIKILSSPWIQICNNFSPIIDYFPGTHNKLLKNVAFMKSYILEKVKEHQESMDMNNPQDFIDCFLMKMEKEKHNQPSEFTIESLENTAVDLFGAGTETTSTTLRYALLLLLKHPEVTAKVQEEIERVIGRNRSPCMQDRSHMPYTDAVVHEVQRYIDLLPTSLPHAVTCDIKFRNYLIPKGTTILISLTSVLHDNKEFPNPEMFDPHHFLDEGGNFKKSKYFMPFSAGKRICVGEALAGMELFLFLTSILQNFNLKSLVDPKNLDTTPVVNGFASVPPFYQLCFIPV
CYP2C19, sequence (P33261 whole entry): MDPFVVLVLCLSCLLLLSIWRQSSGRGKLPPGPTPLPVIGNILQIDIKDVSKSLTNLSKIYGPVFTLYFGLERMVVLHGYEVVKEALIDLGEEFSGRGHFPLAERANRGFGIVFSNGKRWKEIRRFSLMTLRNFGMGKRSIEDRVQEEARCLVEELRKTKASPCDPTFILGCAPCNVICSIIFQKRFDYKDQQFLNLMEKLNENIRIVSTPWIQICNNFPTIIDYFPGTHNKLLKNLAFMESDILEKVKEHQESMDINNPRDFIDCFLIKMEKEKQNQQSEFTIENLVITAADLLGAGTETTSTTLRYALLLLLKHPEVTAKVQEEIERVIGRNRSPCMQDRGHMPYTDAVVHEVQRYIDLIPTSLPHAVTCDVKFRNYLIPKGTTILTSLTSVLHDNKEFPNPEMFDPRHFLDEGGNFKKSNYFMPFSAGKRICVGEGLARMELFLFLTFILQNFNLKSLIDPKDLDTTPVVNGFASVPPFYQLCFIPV

Work on COc1cccc(/C=C/C(=O)c2cc(OC)c(OC)cc2O)c1 yielded a concentration at 0.75 h [1] of 11 nM, an inhibition at 10 µM (CYP3A4) of 12.4% and a concentration at 0.25 h [2] of 48 nM. For the same compound, the concentration at 1 h [3] was 18 nM, the inhibition at 10 µM (CYP2C19) was 49.2% and the concentration at 0.75 h [4] was 164 nM. For the same compound, the half-life [5] was 1.04 h, the Activity (786-0) was 3.6% and the concentration at 0.25 h [6] was 74 nM. For the same compound, the solubility at 18 h [7] was 2.37 µM (≈ 0.745 µg/mL), the concentration at 0.5 h [8] was 55 nM and the IC50 (Cytochrome P450 2C9) was 42.1 µM. It also gave a concentration at 24 h [9] of 5 nM, a concentration at 3 h [10] of 5 nM and a GI50 [11] of 10.8 µM. It also gave an inhibition at 10 µM (CYP1A2) of 98% and a concentration at 0.75 h [12] of 12 nM.
